Only some compounds are listed: those with a hit (about 3.7% of all), similar ones and a draw of the others.
Beta2AR agonist: human beta-2 adrenergic receptor agonism by FAP. Am2.2-beta2AR cells, FAP receptor internalization, flow cytometry. 0.43% of 340,000 active. response, % (no concentration beside the values). P07550. AID 504454;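 active means response above a set limit, near 3 SD of response in nonfluorescent compounds, cut at about 42% in these data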
Target sequence (P07550 whole entry, looked up): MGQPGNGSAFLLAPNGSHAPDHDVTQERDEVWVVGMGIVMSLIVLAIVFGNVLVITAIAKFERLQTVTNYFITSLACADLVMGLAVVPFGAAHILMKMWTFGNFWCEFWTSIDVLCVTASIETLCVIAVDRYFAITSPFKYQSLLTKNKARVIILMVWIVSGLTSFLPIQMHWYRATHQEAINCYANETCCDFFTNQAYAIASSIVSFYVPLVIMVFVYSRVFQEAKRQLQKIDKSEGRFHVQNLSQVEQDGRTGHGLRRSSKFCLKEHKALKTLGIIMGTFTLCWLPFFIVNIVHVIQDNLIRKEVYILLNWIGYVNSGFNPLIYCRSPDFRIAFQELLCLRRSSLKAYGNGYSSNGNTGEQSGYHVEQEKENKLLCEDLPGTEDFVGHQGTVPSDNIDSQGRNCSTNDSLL
Dynein transport: dynein cargo transport inhibition. 3617.4 mouse cells, GR-EGFP nuclear translocation imaging; test concentration mostly 20 µM; stimulated with dexamethasone, 1 µM; stronger effect = lower value. z-score, hits read low. 0.47% of 220,000 active;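 active means plate z-score of nuclear minus cytoplasmic receptor signal below a set negative limit, without overly bright fluorescence or cell loss, cut at about -3.5 in these data, passing the limit was not always enough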;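 further: z-score of nuclear minus cytoplasmic ring GR-EGFP intensity difference per well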
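Medium: Induction medium lacking tetracycline, stripped serum | Probe or stimulus: 1.0 µM final dexamethasone stimulus | Schedule: 48 h induction, then 1 h compound, then 30 min agonist, 37 °C | Signal: Automated 10x imaging of fixed Hoechst-stained cells | Evaluation: Per-cell GR-EGFP intensity, nucleus versus surrounding cytoplasmic ring, well-averaged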
Mdm2 ligase inh: blocks human Mdm2 ubiquitin ligase activity | Q00987 | cell-based MDM2 ubiquitination luciferase reporter, 2 h; 0 = plate control, 100 = twice control, blank-subtracted | signal enhancement, % at 5 µM | 0.11% of 210,000 active | AID 1230;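 active means signal enhancement of 30% or more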;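 further: luminescence tracks abundance of the self-degrading MDM2-luciferase fusion protein; higher signal means inhibition of MDM2 E3 ligase activity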
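Buffer or medium: Cells held in DMEM | Assay system: Stable mammalian line carrying autodegrading MDM2–luciferase fusion reporter | Quantity: 2000 cells/well | Times: 4 h settle plus 2 h compound, 37 °C | Doses: One concentration, 5 µM, with 0.2% DMSO | Technique: Luminescence with SteadyLite reagent, 15 min at room temperature | Benchmarks: Plate controls and plate blanks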
Mdm2 MdmX PPI: inhibitors of human Mdm2/MdmX interaction. O15151+Q00987. SaOS-2 split-luciferase Mdm2/MdmX complementation, luminescence. inhibition, % at 8 µM. 3% of 330,000 active. AID 485346;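 active means inhibition of at least 50% at 8 µM in the primary screen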
UPR XBP1 act: adaptive UPR (XBP1) activation | CHO-XBP1 luciferase reporter, IRE1-XBP1 UPR activation, luminescence; percent of tunicamycin response, DMSO as zero | activation, % at 20 µM | 0.33% of 330,000 active | AID 463104;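 active means versus positive control, 20 µM dose yields 30% or more activation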;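 further: 100% = tunicamycin at 10 µg/mL and 0% = DMSO only wells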
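Assay system: IRE1-XBP1 luciferase reporter CHO line. Input: 1000 cells/well. Buffer or medium: F12 with 10% serum. Doses: 20 µM, 1% DMSO. Times: overnight seeding at 37 °C, 6 h compound treatment at 37 °C. Technique: Steady-Glo luciferase glow luminescence, 10 min after reagent addition.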
CHOP UPR activ: activators of apoptotic arm of unfolded protein response (CHOP) | 0.34% of 330,000 active | CHO-CHOP luciferase reporter, UPR activation, luminescence; percent of tunicamycin response over DMSO baseline | activation, % at 10 µM;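 active means at 10 µM dose, activation of 40% or more, normalized to positive control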;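 further: 100% = tunicamycin at 10 µg/mL and 0% = DMSO alone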
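Assay system: CHO cells with stable CHOP pathway luciferase reporter; Buffer or medium: F12 plus 10% serum; Times: 16-18 h cell attachment, then 6 h compound exposure, 37 °C; Signal: luciferase luminescence; Read-out basis: percent activation relative to tunicamycin control; Control set: tunicamycin high control, DMSO low control.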
Mdm2-MdmX conf: human Mdm2/MdmX binding inhibition, confirmed | 55% of 10,000 active | shares compounds with Mdm2 MdmX PPI | inhibition, % at 8 µM | luminescent assay; in the data active means inhibition above about 40%
Full FLuc ctr: full-length luciferase inhibition in Mdm2/MdmX counter-screen | SaOS-2 full-length luciferase counterscreen, luminescence | shares compounds with Mdm2 MdmX PPI | 77% of 6,200 active | inhibition, % at 8 µM | AID 504607;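 active means mean inhibition at 8 µM reaching about 37%, which flags the compound as non-specific, limit read from the data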;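 further: p53-null SaOS-2 cells with luciferase driven by a doxycycline-inducible promoter; compound on cells about two nights before reading with doxycycline added after day one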
* hit, by the source's call; . = no result given.

SMILES | Beta2AR agonist | Dynein transport | Mdm2 ligase inh | Mdm2 MdmX PPI | UPR XBP1 act | CHOP UPR activ | Mdm2-MdmX conf | others
Brc1ccc2ncnc(Nc3cccc4ccccc34)c2c1 | -5 | -0.52 | -2 | 61* | 0 | 2 | 41* | Full FLuc ctr=53*
C=CC[C@@H](Cc1ccc(F)cc1)C(=O)OC[C@@H]1CCCN1C(=O)[C@@H](CC=C)CC(=O)NCCO | 7 | . | . | -15 | -1 | -1 | .
COc1cccc(C(=O)Nc2nnc(-c3ccc(Cl)cc3)o2)c1 | 7 | 0.81 | -12 | 38 | 0 | 2 | .
O=S(=O)(c1ccc(-c2cnc(C3CC3)o2)cc1)N1CCN(c2ccccc2)CC1 | 0 | . | . | 59* | 5 | 0 | 2
C1=CCN(Cc2ccccc2)C1 | -5 | . | . | 12 | -6 | 0 | .
O=C(c1c[nH]c(C(=O)C(Cl)(Cl)Cl)c1)c1ccccc1F | 11 | . | . | -7 | -6 | -2 | .
CC(C)CC1NC(=S)N(Cc2ccccc2)C1=O (centres undefined) | -12 | 0.13 | 1 | 87* | 0 | 1 | 82* | Full FLuc ctr=53*
COc1ccc(NC(=O)CSc2nc3c([nH]c4ccccc43)c(=O)n2C)c(OC)c1 | 0 | . | . | 60* | 9 | 4 | 20
CC(NC(=O)COC(=O)CNS(=O)(=O)/C=C/c1ccccc1)c1ccccc1 (centres undefined) | 12 | . | . | 4 | 0 | 2 | .
CCOc1ccccc1NC(=O)/C=C/c1ccccc1[N+](=O)[O-] | -16 | 0.43 | -17 | 14 | -1 | -1 | .
CCOc1cc(N2CCOCC2)c(OCC)cc1NC(=O)c1ccccc1C | 0 | -1.1 | . | 5 | -7 | -1 | .
Cc1ccc2oc(=O)c3cnn(CC(=O)Nc4cc(-c5cccc(F)c5)no4)c3c2c1 | -11 | 0.98 | . | 74* | 0 | -1 | 10
CCCN1C(=O)c2ccccc2NC1c1ccc(OC)cc1OC (centres undefined) | -1 | -0.78 | 6 | -25 | -3 | 0 | .
Cc1cc(NC(=O)CSc2nnc(C(F)(F)F)n2C)no1 | -2 | . | . | 14 | -2 | -1 | .
CC(C)c1nc2sc3c(c2c(=O)[nH]1)CC(C)(C)OC3 | -3 | . | . | 7 | -5 | 1 | .
COc1cccc(COc2ccc3c(C)cc(=O)oc3c2)c1 | -1 | . | . | -198 | -2 | 6 | .
CCOC(=O)C1=C(N)n2c(s/c(=C/c3ccccc3)c2=O)=C(C(=O)OCC)C1c1ccccc1 (centres undefined) | . | 1.1 | -6 | 51* | -1 | 3 | -10
C#CCOCCOCCOCCNc1nc(N2CCOCC2)nc(N2CCN(C(=O)CCCCCCCCCCNC(=O)[C@@H](CCSC)n3cc(CCO)nn3)CC2)n1 | 11 | . | . | 16 | -3 | 1 | .
O=C(NNC(=O)c1ccccc1OCc1ccccc1)c1ccccc1O | -7 | . | . | 64* | 0 | -1 | 70* | Full FLuc ctr=35
Fc1ccc(-[n+]2nc(Nc3ccccc3)sc2-c2c(Cl)cccc2Cl)cc1 | -2 | . | . | 67* | 4 | -2 | 24 | Full FLuc ctr=48*
Cc1ncc(CO)c(/C=N/NC(=O)c2cc3c(s2)CCCC3)c1O | -2 | 0.25 | -2 | 58* | 1 | -1 | 42* | Full FLuc ctr=51*
CCOc1ccc(CCNC(=O)CSc2n[nH]c(N)n2)cc1OCC | -2 | . | . | 11 | -3 | 2 | .
COC(=O)C1=C(C)N(Cc2ccccc2)C(=NCc2cccc(C(F)(F)F)c2)N[C@H]1c1cccc(F)c1 | 37 | . | . | 95* | 9 | 12 | 73* | Full FLuc ctr=40*
COC(=O)[C@]1(Cc2ccccc2)N[C@H](CN(C)C(=O)c2ccc(F)cc2)[C@@H]2C(=O)N(C)C(=O)[C@@H]21 | -1 | . | . | 7 | 1 | 2 | .
COc1ccc(CCn2c(C)cc(C(=O)CSc3nnnn3-c3ccccc3)c2C)cc1OC | 5 | 0.81 | -31 | 59* | -4 | -2 | 7
SMILES | Beta2AR agonist | Dynein transport | Mdm2 ligase inh | Mdm2 MdmX PPI | UPR XBP1 act | CHOP UPR activ | Mdm2-MdmX conf | others
C=C1C(O)[C@@H]2O[C@]3(CC[C@H](/C=C/C(C)[C@@H]4CC(C)=CC5(O[C@H](C[C@@](C)(O)CO)CCC5O)O4)O3)CC[C@H]2O[C@@H]1C(O)CC(C)[C@H]1OC2(CCCCO2)CCC1C (some centres undefined) | . | . | . | 88* | 4 | 16 | 90* | Full FLuc ctr=33
CSC1=NC(C(Cl)(Cl)Cl)N=C(c2ccc(C)cc2)N1 (centres undefined) | 12 | 0.36 | -14 | 72* | 9 | -3 | 70* | Full FLuc ctr=67*
N#C/C(=N\Nc1ccc(Cl)c(Cl)c1)C(=O)C1CC1 | 16 | -0.76 | -12 | 58* | 3 | 4 | 72* | Full FLuc ctr=47*
COc1ccc(CN(CCC#N)CCC2(c3ccccc3)CC(C)N(C)CC2C)cc1OC (centres undefined) | -15 | -0.18 | -15 | 0 | -1 | -1 | .
CCN(CC)C(=O)Cn1nc(-c2ccc(Cl)cc2)c2ccccc2c1=O | -10 | . | . | 7 | -4 | -2 | .
CC(C)=CCc1c(-c2ccc(O)cc2O)oc2c3c(cc(O)c2c1=O)OC(C)(C)C=C3 | . | . | . | 35 | -1 | -3 | .
Cc1cccc(N2CCN(C(=O)C3CCN(c4ncnc5c4nc4n5CCCCC4)CC3)CC2C)c1 (centres undefined) | 21 | . | . | 60* | -5 | 3 | 50* | Full FLuc ctr=61*
CCc1ccc(-c2cc(C)no2)cc1S(=O)(=O)N1CCCN(Cc2ccc(F)cc2)C1 | -8 | . | . | 68* | -1 | 0 | 27
Cc1ccc(/C=N/NC(=O)c2cc(-c3cccnc3)nc3ccccc23)cc1 | 16 | -0.044 | -10 | 54* | 16 | 1 | 41* | Full FLuc ctr=48*
O=Cc1ccc(OCc2nnc(-c3ccccc3Br)o2)cc1 | 21 | . | . | 17 | 8 | 1 | .
CS(=O)(=O)c1nc(S(=O)(=O)c2ccc(Cl)cc2)c(N2CCOCC2)s1 | -8 | . | . | 57* | -2 | 2 | 13
O=C1COc2ccc(C(=O)COC(=O)Cc3ccc(F)cc3)cc2N1 | -4 | . | . | 23 | 3 | 1 | .
C[C@H](CO)N1C[C@H](C)[C@@H](CN(C)S(=O)(=O)c2ccc(F)cc2)Oc2ccc(NC(=O)Nc3ccc(C(F)(F)F)cc3)cc2C1=O | 7 | . | . | 75* | -2 | 4 | 16
O=C(CN1C(=O)c2ccccc2S1(=O)=O)Nc1ccccc1 | -9 | -0.51 | -15 | 32 | -3 | -2 | .
O=C1C(Cl)=C(Nc2ccccc2)C(=O)c2ccccc21 | 14 | -0.77 | -64 | . | . | . | .

Screening results from PubChem BioAssay.
